pIC50: −log10 of the molar value. The source made the active and inactive calls. The rule behind the calls is not given here.
What was measured:
[1] = molecular target: T1, Myeloperoxidase (Homo sapiens) (UniProt P05164); conditions: 100 uM
T1 sequence (whole entry): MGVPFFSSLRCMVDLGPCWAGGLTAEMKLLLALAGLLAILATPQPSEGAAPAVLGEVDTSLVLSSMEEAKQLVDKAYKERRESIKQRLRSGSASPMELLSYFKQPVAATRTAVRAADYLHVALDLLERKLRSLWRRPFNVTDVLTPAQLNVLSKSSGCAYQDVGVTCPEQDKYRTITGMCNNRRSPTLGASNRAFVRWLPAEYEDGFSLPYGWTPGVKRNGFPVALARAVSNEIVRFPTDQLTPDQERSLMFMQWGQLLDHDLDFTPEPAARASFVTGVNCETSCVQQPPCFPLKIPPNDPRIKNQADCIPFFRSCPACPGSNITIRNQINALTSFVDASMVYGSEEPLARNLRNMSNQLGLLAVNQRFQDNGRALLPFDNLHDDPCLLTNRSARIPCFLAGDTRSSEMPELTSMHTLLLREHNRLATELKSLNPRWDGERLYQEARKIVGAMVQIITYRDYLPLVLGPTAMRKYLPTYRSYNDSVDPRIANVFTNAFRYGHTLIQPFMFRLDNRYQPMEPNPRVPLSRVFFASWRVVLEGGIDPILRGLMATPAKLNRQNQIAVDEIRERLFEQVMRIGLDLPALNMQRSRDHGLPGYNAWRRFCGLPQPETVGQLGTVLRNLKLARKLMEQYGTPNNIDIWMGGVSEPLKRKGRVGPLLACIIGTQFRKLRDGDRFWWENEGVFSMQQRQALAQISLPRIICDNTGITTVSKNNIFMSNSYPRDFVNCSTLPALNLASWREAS

Myeloperoxidase = molecular target: T2, Myeloperoxidase (Homo sapiens, UniProt P05164); test: Inhibition of human recombinant myeloperoxidase by amplex red assay; conditions: for pIC50: read-out: IC50
T2 sequence (P05164 whole entry): T1 sequence (whole entry)

[2] = molecular target: T3, Xanthine dehydrogenase/oxidase (Homo sapiens, UniProt P47989); test: Inhibition of xanthine oxidase (unknown origin) assessed as superoxide generation measured for 20 mins by luminescence analysis using 50 uM xanthine as a substrate; conditions: for pIC50: read-out: IC50
In short: (§1)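 Xanthine/xanthine oxidase served as the oxidant source to check for assay interference. The buffer and pH matched the MPO Amplex Red assay. Inhibitors were tested over a range up to 100 μM.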

Armoracia rusticana = test: Inhibition of horseradish peroxidase by amplex red assay
In short: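 Interference counter-screen: the Amplex Red peroxidase assay was run with HRP (20 nM) in place of human MPO, across a range of compound concentrations. Points are the mean ± SEM of three determinations.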

[3] = molecular target: T3, Xanthine dehydrogenase/oxidase; test: Inhibition of xanthine oxidase (unknown origin) assessed as superoxide generation upto 100 uM measured for 20 mins by luminescence analysis using 50 uM xanthine as a substrate; conditions: read-out: Imax
In short: as §1

[4] = Solubility of compound in water by nephelometry; assay type: physicochemical
[5] = molecular target: T1, Myeloperoxidase (Homo sapiens); conditions: 6 uM

T3 sequence (P47989 whole entry): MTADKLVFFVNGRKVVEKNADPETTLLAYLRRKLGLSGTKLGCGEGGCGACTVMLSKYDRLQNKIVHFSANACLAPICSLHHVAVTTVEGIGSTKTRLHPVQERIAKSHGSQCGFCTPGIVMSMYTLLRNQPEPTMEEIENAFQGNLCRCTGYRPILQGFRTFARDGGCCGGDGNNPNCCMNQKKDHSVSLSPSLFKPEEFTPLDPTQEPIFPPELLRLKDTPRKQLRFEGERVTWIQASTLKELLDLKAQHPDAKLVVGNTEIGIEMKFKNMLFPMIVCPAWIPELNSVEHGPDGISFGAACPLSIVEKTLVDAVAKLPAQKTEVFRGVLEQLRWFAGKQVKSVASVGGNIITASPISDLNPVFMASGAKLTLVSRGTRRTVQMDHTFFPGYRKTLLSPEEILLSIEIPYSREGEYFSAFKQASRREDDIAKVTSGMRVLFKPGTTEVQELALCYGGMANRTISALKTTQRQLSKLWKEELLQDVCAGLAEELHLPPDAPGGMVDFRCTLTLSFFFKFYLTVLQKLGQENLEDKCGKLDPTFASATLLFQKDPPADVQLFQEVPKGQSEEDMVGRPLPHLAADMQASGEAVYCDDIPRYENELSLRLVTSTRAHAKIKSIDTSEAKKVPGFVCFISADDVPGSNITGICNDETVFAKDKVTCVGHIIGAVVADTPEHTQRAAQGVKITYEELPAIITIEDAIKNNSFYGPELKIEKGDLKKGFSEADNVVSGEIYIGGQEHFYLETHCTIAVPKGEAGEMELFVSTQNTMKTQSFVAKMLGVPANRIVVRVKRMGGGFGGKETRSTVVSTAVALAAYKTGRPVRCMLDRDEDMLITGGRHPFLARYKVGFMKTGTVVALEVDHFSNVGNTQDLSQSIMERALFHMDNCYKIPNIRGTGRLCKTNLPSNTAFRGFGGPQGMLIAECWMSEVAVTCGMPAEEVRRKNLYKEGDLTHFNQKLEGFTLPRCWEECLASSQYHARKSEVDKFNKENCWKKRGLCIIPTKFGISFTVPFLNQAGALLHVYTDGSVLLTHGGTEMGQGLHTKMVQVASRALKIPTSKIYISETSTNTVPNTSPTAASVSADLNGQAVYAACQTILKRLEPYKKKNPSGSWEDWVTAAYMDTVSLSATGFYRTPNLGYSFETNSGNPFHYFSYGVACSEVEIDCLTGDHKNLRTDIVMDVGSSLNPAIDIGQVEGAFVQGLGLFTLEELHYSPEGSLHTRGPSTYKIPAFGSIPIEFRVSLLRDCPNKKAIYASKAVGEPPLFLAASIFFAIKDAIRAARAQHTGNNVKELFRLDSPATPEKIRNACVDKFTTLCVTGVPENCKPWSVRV

| SMILES | pIC50 (Myeloperoxidase) | IC50 [2] | further results |
| --- | --- | --- | --- |
| O=C(NO)c1ccccc1O |  |  | inhibition [1]: Active |
| CN(C)CCn1c(=S)[nH]c2ccccc2c1=O | 5.77 | Not Active |  |
| O=c1c2ccccc2[nH]c(=S)n1CCN1CCCCC1 | 6.40 | Not Active |  |
| O=C(Nn1c(=S)[nH]c2ccc(F)cc2c1=O)c1cccc(F)c1 |  |  | inhibition (Armoracia rusticana): inactive |
| CN(C)CCCn1c(=S)[nH]c2cc(Cl)ccc2c1=O | 5.10 |  | pIC50 [2]: 5.40; Emax [3]: 50% |
| CN(C)CCCn1c(=S)[nH]c2cc(F)c(F)cc2c1=O.Cl | 5.92 | Not Active |  |
| CCN(CC)CCn1c(=S)[nH]c2ccccc2c1=O | 5.80 | Not Active |  |
| CCn1c(=S)[nH]c2ccc(F)cc2c1=O | 4.82 | Not Active |  |
| O=C(Nn1c(=S)[nH]c2cc3c(cc2c1=O)OCCO3)c1ccc(C(F)(F)F)cc1 | 6.52 | Not Active |  |
| CN(C)CCCn1c(=O)[nH]c2ccccc2c1=O |  | Not Active | IC50 (Myeloperoxidase): Not Active |
| CC(C)n1c(=S)[nH]c2cc3c(cc2c1=O)OCCO3 | < 4.70 |  | pIC50 [2]: 5.35; Emax [3]: 60% |
| CN(C)CCCCCCn1c(=S)[nH]c2ccc(F)cc2c1=O | < 4.70 |  | pIC50 [2]: 4.74; Emax [3]: 35% |
| CN(C)CCCn1c(=S)[nH]c2ccccc2c1=O | 5.89 |  | pIC50 [2]: 4.70; Emax [3]: 20% |
| CN(C)CCCCCn1c(=O)[nH]c2ccccc2c1=O | 5.00 | Not Active |  |
| O=c1c2ccccc2[nH]c(=S)n1CCCCCO | < 4.40 | Not Active |  |
| CN(C)CCCn1c(=S)[nH]c2c(Cl)cc(Cl)cc2c1=O | < 4.70 | Not Active |  |
| CN(C)CCCn1c(=S)[nH]c2ccc(F)cc2c1=O.Cl | 6.22 | Not Active |  |
| CN(C)CCCCn1c(=O)[nH]c2ccccc2c1=O | 5.00 | Not Active |  |
| CN(C)CCCn1c(=S)[nH]c2ccc(Cl)cc2c1=O.Cl | 6.10 |  | inhibition (Armoracia rusticana): inactive; pIC50 [2]: 4.82; solubility kinetic [4]: 90 µg/mL; Emax [3]: 71% |
| CN1CCN(CCCn2c(=S)[nH]c3ccccc3c2=O)CC1 | 5.85 | Not Active |  |
| NNC(=O)c1ccc(N)cc1 |  |  | inhibition [5]: Active |

Source: ChEMBL document CHEMBL3739290, “Thioxo-dihydroquinazolin-one Compounds as Novel Inhibitors of Myeloperoxidase” (ACS Med Chem Lett, 2015)
